The full list was thinned out, with hits kept by preference.
GSH bead fluor: compound fluorescence on glutathione beads, profiling panel, artefact control, biophysical, 488/530 nm, flow cytometry; GSH beads flow cytometry, compound fluorescence 488/530 nm; hits give high values; fluorescence (KMESF) at 10 µM; hit rate 0.25% among 190,000; AID 1776, 2009; in the data active = fluorescence above about 89;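 also: glutathione beads carrying GST-tagged Bcl family fusion proteins plus one bare bead set; values are compound well signal with DMSO vehicle wells as background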
ABCG2 block: ABCG2 efflux pump inhibitors, primary screen, multiplex with ABCB1, IgMXP3 cells, flow cytometry; JC-1 efflux; inhibition, % at 6.6 µM; hit rate 0.1% among 190,000;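 active = inhibition above 80%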;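 also: 0% = DMSO and 100% = nicardipine control wells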
Target sequence (Q9UNQ0 whole entry, looked up): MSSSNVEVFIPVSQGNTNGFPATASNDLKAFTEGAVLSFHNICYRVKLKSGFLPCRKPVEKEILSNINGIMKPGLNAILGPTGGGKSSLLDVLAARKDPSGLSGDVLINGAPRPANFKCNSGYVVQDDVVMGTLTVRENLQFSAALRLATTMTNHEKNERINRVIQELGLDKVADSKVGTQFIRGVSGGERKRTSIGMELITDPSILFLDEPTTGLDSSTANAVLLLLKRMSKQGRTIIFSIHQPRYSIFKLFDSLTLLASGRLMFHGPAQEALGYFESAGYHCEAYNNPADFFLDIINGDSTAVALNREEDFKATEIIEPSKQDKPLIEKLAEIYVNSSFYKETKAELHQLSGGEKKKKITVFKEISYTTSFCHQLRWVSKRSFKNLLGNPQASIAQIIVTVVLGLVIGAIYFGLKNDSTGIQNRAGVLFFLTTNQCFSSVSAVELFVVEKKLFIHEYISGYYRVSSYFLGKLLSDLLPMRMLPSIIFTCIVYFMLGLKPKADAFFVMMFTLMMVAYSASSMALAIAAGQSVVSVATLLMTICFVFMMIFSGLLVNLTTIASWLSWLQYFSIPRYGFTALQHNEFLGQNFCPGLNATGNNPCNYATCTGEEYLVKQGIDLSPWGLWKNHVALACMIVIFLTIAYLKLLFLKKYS
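Test system: ABCG2 IgMXP3 and barcoded ABCB1 CCRF-Adr cell mix; Schedule: cells with compound and JC-1, 10 min at 25 °C, rotating, no wash; Technique: flow cytometry of retained JC-1 fluorescence; Measure: % inhibition of efflux relative to nicardipine and DMSO; Controls: nicardipine high and DMSO low controls.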
PKD1 kinase inh: inhibitors of human PKD1 kinase, biochemical, fluorescence polarization | inhibition, % (no concentration beside the values) | AID 797, 2007 | PKD1 kinase fluorescence polarization assay | hit rate 0.056% among 200,000 | Serine/threonine-protein kinase D1 (Homo sapiens), Q15139
ABCB1 block: ABCB1 efflux pump inhibitors, primary screen, cell-based, multiplex, flow cytometry, ABCG2 counter-screen. ATP-dependent translocase ABCB1 (Homo sapiens), P08183. CCRF-Adr cells, JC-1 efflux. inhibition, % at 6.6 µM. hit rate 0.067% among 190,000. AID 1326, 2008; in the data active = inhibition above about 40%;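 also: 0% = vehicle and 100% = reference inhibitor; higher value means more JC-1 retained so stronger ABCB1 efflux block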
Avidin bead fluor: green autofluorescence of compounds with avidin beads – biophysical, 488/530 nm, flow cytometry, artefact control, profiling panel. compound fluorescence 488/530 nm; hits give high values. fluorescence (KMESF) at 10 µM. hit rate 0.38% among 220,000. AID 1775, 2009; in the data active = fluorescence above about 47
Lmaj promast: Leishmania major promastigote growth inhibition, primary screen; Leishmania major promastigotes, resazurin fluorescence viability; hit rate 9% among 200,000; inhibition, % at 10 µM;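 also: promastigotes grown with compound for 44 hours at 28 °C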
* = called active by the depositor. Rule as the data show it, unless noted: active = inhibition above about 50%; inactive = the rest.

What do the screens show for `O=C(c1ccc(S(=O)(=O)Cc2ccccc2Cl)c([N+](=O)[O-])c1)N1CCN(c2ccccn2)CC1`?
GSH bead fluor: 6; ABCG2 block: 7.5; PKD1 kinase inh: -4.4; ABCB1 block: 4.9; Avidin bead fluor: 15; Lmaj promast: 89.3*

What do the screens show for `CCOCCCN(Cc1cc2cc(C)cc(C)c2[nH]c1=O)C(=O)N(CC)CC`?
GSH bead fluor: 33; ABCG2 block: 18.9; PKD1 kinase inh: -1.9; ABCB1 block: 4.5; Avidin bead fluor: 12; Lmaj promast: 58.2*

How did O=C(CS(=O)(=O)Cc1ccccc1)N1CCN(Cc2ccc3c(c2)OCO3)CC1 do in these assays?
GSH bead fluor: 37; ABCG2 block: 3.8; PKD1 kinase inh: 0.7; ABCB1 block: 4.3; Avidin bead fluor: 27; Lmaj promast: 69.0*

Results for O=C(CN(c1ccccc1)S(=O)(=O)c1ccc(F)cc1)N1CCCCCC1 ?
GSH bead fluor: 31; ABCG2 block: 1.5; PKD1 kinase inh: -9.9; ABCB1 block: 0.7; Avidin bead fluor: 14; Lmaj promast: 6.8

What do the screens show for `O=C(c1ccc(Cn2c(=O)[nH]c3ccccc3c2=O)cc1)N1CCN(c2ccccn2)CC1`?
GSH bead fluor: 27; ABCG2 block: 1.7; PKD1 kinase inh: 0.4; ABCB1 block: 2.8; Avidin bead fluor: 6; Lmaj promast: 43.8

What do the screens show for `Fc1ccc(-c2csc(N3CCOCC3)n2)cc1`?
Avidin bead fluor: 8

What do the screens show for `Cn1c(Cl)cnc1C1CC(=O)c2cc(Cl)ccc2O1` (centres undefined)?
GSH bead fluor: 17; ABCG2 block: 7.2; PKD1 kinase inh: -0.8; ABCB1 block: 1.0; Avidin bead fluor: 17; Lmaj promast: 100.4*

How did CCCCNC(=S)N/N=C/c1ccc(C#N)cc1 do in these assays?
GSH bead fluor: 16; ABCG2 block: 12.1; PKD1 kinase inh: -5.4; ABCB1 block: 0.9; Avidin bead fluor: 11; Lmaj promast: -2.5

Results for CSc1nnc(-c2sc3cc(Cl)ccc3c2Cl)n1C ?
GSH bead fluor: 36; ABCG2 block: 22.1; PKD1 kinase inh: -7.8; ABCB1 block: -0.8; Avidin bead fluor: 14; Lmaj promast: 9.5

What do the screens show for `COc1cc2cc3c(N)c(C(=O)NCc4ccco4)sc3nc2cc1OC`?
GSH bead fluor: 41; ABCG2 block: -0.7; PKD1 kinase inh: 7.1; ABCB1 block: -0.1; Avidin bead fluor: 6; Lmaj promast: 80.5*

Results for Cc1cccc(Nc2nc(-c3cccs3)cs2)n1 ?
GSH bead fluor: 17; ABCG2 block: 1.4; PKD1 kinase inh: -0.6; ABCB1 block: 0.5; Avidin bead fluor: 20; Lmaj promast: 56.6*

Results for Cc1ccccc1C(=O)N/N=C/c1ccc([N+](=O)[O-])s1 ?
GSH bead fluor: 33; ABCG2 block: 59.4; PKD1 kinase inh: -10.0; ABCB1 block: -1.1; Avidin bead fluor: 13; Lmaj promast: 100.4*

What do the screens show for `Nc1ccc2oc(-c3ccccc3Cl)nc2c1`?
GSH bead fluor: 12; ABCG2 block: -0.7; PKD1 kinase inh: 5.2; ABCB1 block: -0.1; Avidin bead fluor: 14; Lmaj promast: -0.2

How did Cc1ccc(CN2CCN(Cc3ccc4cc(F)ccc4n3)CC2CCO)o1 (centres undefined) do in these assays?
GSH bead fluor: 18; ABCG2 block: 0.7; PKD1 kinase inh: -3.3; ABCB1 block: 0.3; Avidin bead fluor: 9; Lmaj promast: 79.9*

What do the screens show for `CCC(C)(C)n1nnnc1C(c1ccc(O)c(OC)c1)N1CCc2ccccc2C1` (centres undefined)?
GSH bead fluor: 20; ABCG2 block: -1.1; PKD1 kinase inh: -0.7; ABCB1 block: -0.7; Avidin bead fluor: 7; Lmaj promast: 0.8

Results for CC(C)CCCCCCNC(=S)Nc1ccc(S(=O)(=O)N2CCOCC2)cc1 ?
GSH bead fluor: 4; ABCG2 block: 3.7; PKD1 kinase inh: -13.4; ABCB1 block: 1.4; Avidin bead fluor: 2; Lmaj promast: 49.8
